Assay results from ChEMBL document CHEMBL4765336, “Discovery of coumarin derivatives as potent and selective cyclin-dependent kinase 9 (CDK9) inhibitors with high antitumour activity” (Eur J Med Chem, 2020).

Tests used:
[1] = target: Cyclin-dependent kinase 2/cyclin E1 (Homo sapiens, UniProt P24941); assay: Inhibition of CDK2/Cyclin E (unknown origin) preincubated for 20 mins followed by ATP addition and measured after 120 mins in presence of [33P-gamma] ATP by hotspot kinase assay; type: protein-complex assay
Method in brief: (§1)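 Radiometric filter-binding assay: kinase and substrate in 20 mM Hepes pH 7.5, 10 mM MgCl2, 1 mM EGTA, 0.02% Brij35, 0.02 mg/mL BSA, 0.1 mM Na3VO4, 2 mM DTT, 1% DMSO. Compound (top 1/10/27 μM, 3-fold serial dilutions) preincubated 20 min at 25 °C. ATP plus [γ-33P]ATP added to 10 μM final, reacted 120 min at 25 °C. IC50 from curve fit, duplicate mean.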

[2] = Initial plasma concentration in ICR mouse at 2 mg/kg, iv measured up to 24 hrs by LC-MS/MS analysis; type: ADME, organism-based
Method in brief: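 Male ICR mice (25.1–28.8 g, n=9), fasted 12 h, given a single i.v. dose of 2.0 mg/kg at 0.4 mg/mL in DMSO/PEG200/saline (1:1:3). Blood sampled at 0, 0.083, 0.25, 0.5, 1, 2, 4, 8, 24 h. Plasma ACN-precipitated and quantified by LC-MS/MS. Parameters derived from composite mean plasma concentration-time data.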

NCI-H460 = assay: Antiproliferative activity against human NCI-H460 cells assessed as inhibition of cell growth incubated for 72 hrs by Celltiter-Glo luminescent assay; type: functional, cell-based; details: NCI-H460, 72 h
Method in brief: (§2)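 Cells seeded in growth medium and held overnight at 37 °C; medium-only wells served as background. DMSO stocks were diluted in medium to 3× final and added; cells incubated 72 h at 37 °C, 5% CO2. Viability read by CellTiter-Glo luminescence after 60 min at room temperature. IC50 from curve fit, mean of duplicate.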

SW-620 = assay: Antiproliferative activity against human SW-620 cells assessed as inhibition of cell growth incubated for 72 hrs by Celltiter-Glo luminescent assay; type: functional, cell-based; details: SW-620, 72 h; method in brief: as §2
[3] = target: Cyclin-dependent kinase 5/CDK5 activator 1 (Homo sapiens, UniProt Q00535); assay: Inhibition of CDK5/p25 (unknown origin) preincubated for 20 mins followed by ATP addition and measured after 120 mins in presence of [33P-gamma] ATP by hotspot kinase assay; type: protein-complex assay; method in brief: as §1
Sequence of Cyclin-dependent kinase 5/CDK5 activator 1 (Q00535 whole entry): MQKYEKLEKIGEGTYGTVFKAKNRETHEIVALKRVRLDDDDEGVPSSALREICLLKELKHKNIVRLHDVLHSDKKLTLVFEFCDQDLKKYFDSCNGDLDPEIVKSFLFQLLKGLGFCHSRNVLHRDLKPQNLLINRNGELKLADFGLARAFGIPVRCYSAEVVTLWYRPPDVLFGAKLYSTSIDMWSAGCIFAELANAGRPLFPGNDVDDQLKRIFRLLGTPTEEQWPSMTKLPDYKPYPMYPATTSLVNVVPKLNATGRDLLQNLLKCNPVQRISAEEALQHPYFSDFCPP
Sequence of Cyclin-dependent kinase 5/CDK5 activator 1 (Q15078 whole entry, further chain): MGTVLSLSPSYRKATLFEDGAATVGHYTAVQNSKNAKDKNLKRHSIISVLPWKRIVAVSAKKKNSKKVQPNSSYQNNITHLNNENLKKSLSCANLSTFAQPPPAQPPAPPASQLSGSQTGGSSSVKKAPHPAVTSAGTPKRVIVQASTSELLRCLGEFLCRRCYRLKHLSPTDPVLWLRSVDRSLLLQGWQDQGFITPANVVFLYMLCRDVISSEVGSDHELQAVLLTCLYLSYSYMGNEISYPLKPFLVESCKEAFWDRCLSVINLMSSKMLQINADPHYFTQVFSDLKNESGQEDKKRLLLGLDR

[4] = target: Glycogen synthase kinase-3 (Homo sapiens) (UniProt P49840+P49841); assay: Inhibition of GSK3alpha/beta (unknown origin) assessed as enzyme activity at 1 uM preincubated for 20 mins followed by ATP addition and measured after 120 mins in presence of [33P-gamma] ATP by hotspot kinase assay relative to control; type: protein assay; parameters: scale not given: the % may be the effect or the level left; details: time 140.0 min
Sequence of Glycogen synthase kinase-3 (Homo sapiens) (P49840 whole entry, looked up): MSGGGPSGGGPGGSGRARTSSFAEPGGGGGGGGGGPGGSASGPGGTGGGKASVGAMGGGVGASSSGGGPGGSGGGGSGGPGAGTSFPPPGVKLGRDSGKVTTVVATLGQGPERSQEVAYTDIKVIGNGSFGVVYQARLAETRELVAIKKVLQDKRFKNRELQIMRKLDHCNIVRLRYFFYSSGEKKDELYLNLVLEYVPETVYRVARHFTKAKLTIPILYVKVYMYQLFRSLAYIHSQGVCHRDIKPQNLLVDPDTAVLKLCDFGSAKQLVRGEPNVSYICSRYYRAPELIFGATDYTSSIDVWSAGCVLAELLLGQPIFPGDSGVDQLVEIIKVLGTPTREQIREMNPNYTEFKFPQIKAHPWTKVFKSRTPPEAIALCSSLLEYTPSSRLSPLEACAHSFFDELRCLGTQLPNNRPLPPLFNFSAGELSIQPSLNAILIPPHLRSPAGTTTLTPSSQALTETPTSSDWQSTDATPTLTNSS
Sequence of Glycogen synthase kinase-3 (Homo sapiens) (P49841 whole entry, looked up): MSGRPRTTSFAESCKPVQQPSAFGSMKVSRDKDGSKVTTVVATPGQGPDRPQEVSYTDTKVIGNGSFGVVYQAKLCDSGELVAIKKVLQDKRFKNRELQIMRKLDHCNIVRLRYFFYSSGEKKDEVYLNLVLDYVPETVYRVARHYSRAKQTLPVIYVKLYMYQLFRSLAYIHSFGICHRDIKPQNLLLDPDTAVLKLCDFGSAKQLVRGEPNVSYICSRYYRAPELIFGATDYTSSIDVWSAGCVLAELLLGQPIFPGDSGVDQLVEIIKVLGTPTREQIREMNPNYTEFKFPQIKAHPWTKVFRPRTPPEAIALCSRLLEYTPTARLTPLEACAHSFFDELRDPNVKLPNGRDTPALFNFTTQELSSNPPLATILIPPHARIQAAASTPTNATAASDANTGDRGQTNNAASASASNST
Method in brief: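 Radiometric filter-binding kinase assay, buffer pH 7.5 with 10 mM MgCl2 and 1% DMSO. Compound tested at a single 1.0 μM, preincubated 20 min at 25 °C. Reaction started with ATP/[γ-33P]ATP at 10 μM final, run 120 min at 25 °C. Remaining % enzyme activity reported, n=2.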

[5] = Metabolic stability in human liver microsomes assessed as intrinsic clearance at 1 uM incubated up to 60 mins in presence of NADPH by LC-MS/MS analysis; type: ADME, Microsome; details: read-out: CLH
Method in brief: (§3)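 Liver microsomes (0.5 mg/mL) incubated at 37 °C with compound at 1.0 μM final, 3 mM MgCl2 and 1 mM NADPH in 100 mM PBS pH 7.4. Samples taken at 0, 5, 15, 30, 60 min; remaining parent measured by LC-MS/MS. k = −slope, T1/2 = 0.693/k, CLint = k/microsomal protein concentration. Midazolam served as control.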

CDK3/Cyclin E = CDK3/Cyclin E (Homo sapiens, UniProt Q00526); assay: Inhibition of CDK3/Cyclin E (unknown origin) preincubated for 20 mins followed by ATP addition and measured after 120 mins in presence of [33P-gamma] ATP by hotspot kinase assay; type: protein-complex assay; method in brief: as §1
Sequence of CDK3/Cyclin E (P24864 whole entry): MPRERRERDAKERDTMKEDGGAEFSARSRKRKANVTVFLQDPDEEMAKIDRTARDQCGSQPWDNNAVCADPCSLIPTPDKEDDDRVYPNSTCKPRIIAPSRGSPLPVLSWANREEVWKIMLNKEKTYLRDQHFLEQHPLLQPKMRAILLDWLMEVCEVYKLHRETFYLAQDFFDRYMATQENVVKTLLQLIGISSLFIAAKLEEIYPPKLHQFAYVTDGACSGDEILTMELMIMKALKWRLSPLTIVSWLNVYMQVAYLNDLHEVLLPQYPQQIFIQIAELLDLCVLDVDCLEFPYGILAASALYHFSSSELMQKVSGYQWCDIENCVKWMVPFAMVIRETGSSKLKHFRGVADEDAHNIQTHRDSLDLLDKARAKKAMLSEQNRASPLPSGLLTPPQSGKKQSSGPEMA
Sequence of CDK3/Cyclin E (Q00526 whole entry): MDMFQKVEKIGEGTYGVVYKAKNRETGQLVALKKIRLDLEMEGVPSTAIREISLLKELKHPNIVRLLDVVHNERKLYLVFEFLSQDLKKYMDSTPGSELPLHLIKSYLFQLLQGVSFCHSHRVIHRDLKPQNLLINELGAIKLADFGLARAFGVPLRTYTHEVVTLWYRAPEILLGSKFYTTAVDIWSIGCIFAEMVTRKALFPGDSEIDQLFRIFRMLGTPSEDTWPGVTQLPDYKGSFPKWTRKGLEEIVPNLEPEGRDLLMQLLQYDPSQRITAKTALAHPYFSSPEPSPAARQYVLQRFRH

HepG2 = assay: Antiproliferative activity against human HepG2 cells assessed as inhibition of cell growth incubated for 72 hrs by Celltiter-Glo luminescent assay; type: functional, cell-based; details: HepG2, 72 h; method in brief: as §2
[6] = Toxicity in BALB/c nude mouse xenografted with human MV4-11 cells assessed as mortality at 40 mg/kg, iv administered once daily for 21 days and measured 2 or 3 times per week; type: organism-based; details: in vivo, 504 h, time 21 day
Method in brief: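 Female BALB/c nude mice, six weeks old, with subcutaneous right-flank MV4-11 xenografts (5 million cells in PBS mixed 1:1 with Matrigel). Daily intravenous dosing started at tumour size 150–200 mm³, 6 mice per group, for 21 consecutive days. Vehicle was dimethylacetamide 20%/polyoxyethylated castor oil 40%/anhydrous ethanol 40%. Body weight was recorded two or three times weekly, and mortality was monitored throughout treatment.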

[7] = target: Cyclin-dependent kinase 1/cyclin B1 (Homo sapiens, UniProt P06493); assay: Inhibition of CDK1/Cyclin B (unknown origin) preincubated for 20 mins followed by ATP addition and measured after 120 mins in presence of [33P-gamma] ATP by hotspot kinase assay; type: protein-complex assay; method in brief: as §1
Sequence of Cyclin-dependent kinase 1/cyclin B1 (P06493 whole entry): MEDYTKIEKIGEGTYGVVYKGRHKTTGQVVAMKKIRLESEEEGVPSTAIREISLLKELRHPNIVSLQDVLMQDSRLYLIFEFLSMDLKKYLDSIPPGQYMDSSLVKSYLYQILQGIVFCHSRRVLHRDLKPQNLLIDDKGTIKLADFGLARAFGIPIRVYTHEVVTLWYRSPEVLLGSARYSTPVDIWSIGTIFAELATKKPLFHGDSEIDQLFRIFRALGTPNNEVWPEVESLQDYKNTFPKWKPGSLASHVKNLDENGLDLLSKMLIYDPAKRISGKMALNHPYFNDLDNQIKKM
Sequence of Cyclin-dependent kinase 1/cyclin B1 (P14635 whole entry, further chain): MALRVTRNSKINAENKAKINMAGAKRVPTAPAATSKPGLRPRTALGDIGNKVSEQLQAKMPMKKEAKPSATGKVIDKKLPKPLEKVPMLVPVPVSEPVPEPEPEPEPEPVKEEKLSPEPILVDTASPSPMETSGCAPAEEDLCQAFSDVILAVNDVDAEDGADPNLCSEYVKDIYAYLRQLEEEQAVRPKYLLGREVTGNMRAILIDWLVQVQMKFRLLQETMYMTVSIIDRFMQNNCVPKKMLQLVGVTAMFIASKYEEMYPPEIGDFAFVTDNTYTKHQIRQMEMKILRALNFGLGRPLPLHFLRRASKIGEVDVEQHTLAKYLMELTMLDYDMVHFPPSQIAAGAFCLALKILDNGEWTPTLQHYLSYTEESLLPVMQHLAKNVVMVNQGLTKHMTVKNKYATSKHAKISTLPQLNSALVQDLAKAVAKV

[8] = Metabolic stability in dog liver microsomes assessed as half life at 1 uM incubated up to 60 mins in presence of NADPH by LC-MS/MS analysis; type: ADME, Canis lupus familiaris, Microsome; method in brief: as §3
[9] = Oral bioavailability in ICR mouse at 30 mg/kg measured up to 24 hrs by LC-MS/MS analysis; type: ADME, organism-based; details: in vivo
Method in brief: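 ICR mice (9 per route) received 30 mg/kg p.o. or 2.0 mg/kg i.v. Plasma was sampled to 24 h and analysed by LC-MS/MS. F (%) = AUC0-∞(oral)/AUC0-∞(iv) × dose(iv)/dose(oral) × 100.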

A549 = assay: Antiproliferative activity against human A549 cells assessed as inhibition of cell growth incubated for 72 hrs by Celltiter-Glo luminescent assay; type: functional, cell-based; details: A549, 72 h; method in brief: as §2
[10] = AUC (0 to t) in ICR mouse at 30 mg/kg, po measured up to 24 hrs by LC-MS/MS analysis; type: ADME, organism-based; parameters: route oral, dose 30 mg/kg, time <=24; details: in vivo
Method in brief: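 Male ICR mice (25.1–28.8 g, n=9), fasted overnight (12 h), single oral gavage 30 mg/kg as 3 mg/mL in 0.5% CMC-Na with 0.2% Tween 80. Venous blood drawn into EDTA-K2 at 0, 0.25, 0.5, 1, 2, 4, 8, 24 h. Plasma protein-precipitated with ACN and run on LC-MS/MS (C18, formic acid/ACN). Noncompartmental parameters taken from composite mean concentration-time data.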

[11] = Metabolic stability in rat liver microsomes assessed as intrinsic clearance at 1 uM incubated up to 60 mins in presence of NADPH by LC-MS/MS analysis; type: ADME, Microsome; details: read-out: CLH; method in brief: as §3
CDK6/cyclin D3 = CDK6/cyclin D3 (Homo sapiens, UniProt Q00534); assay: Inhibition of CDK6/Cyclin D3 (unknown origin) preincubated for 20 mins followed by ATP addition and measured after 120 mins in presence of [33P-gamma] ATP by hotspot kinase assay; type: protein-complex assay; method in brief: as §1
Sequence of CDK6/cyclin D3 (P30281 whole entry): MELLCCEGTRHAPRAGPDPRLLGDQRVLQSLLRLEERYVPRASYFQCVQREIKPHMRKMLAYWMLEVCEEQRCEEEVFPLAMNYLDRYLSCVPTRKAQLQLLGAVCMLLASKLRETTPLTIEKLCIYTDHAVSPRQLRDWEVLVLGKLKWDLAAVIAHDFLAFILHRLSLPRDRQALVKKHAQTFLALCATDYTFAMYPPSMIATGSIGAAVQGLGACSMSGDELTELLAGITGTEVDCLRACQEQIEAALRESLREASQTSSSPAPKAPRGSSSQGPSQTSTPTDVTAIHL
Sequence of CDK6/cyclin D3 (Q00534 whole entry): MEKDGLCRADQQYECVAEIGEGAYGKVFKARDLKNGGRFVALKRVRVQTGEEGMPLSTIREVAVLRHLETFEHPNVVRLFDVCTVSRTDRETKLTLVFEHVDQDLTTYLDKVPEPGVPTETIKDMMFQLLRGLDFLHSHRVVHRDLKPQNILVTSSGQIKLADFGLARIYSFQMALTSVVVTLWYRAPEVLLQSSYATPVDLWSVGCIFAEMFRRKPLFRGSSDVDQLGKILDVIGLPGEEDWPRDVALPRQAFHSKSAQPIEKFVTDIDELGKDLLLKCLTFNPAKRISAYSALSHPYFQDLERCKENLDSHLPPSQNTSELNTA

[12] = target: Cyclin-dependent kinase 4/cyclin D1 (Homo sapiens, UniProt P11802); assay: Inhibition of CDK4/Cyclin D1 (unknown origin) preincubated for 20 mins followed by ATP addition and measured after 120 mins in presence of [33P-gamma] ATP by hotspot kinase assay; type: protein-complex assay; method in brief: as §1
Sequence of Cyclin-dependent kinase 4/cyclin D1 (P11802 whole entry): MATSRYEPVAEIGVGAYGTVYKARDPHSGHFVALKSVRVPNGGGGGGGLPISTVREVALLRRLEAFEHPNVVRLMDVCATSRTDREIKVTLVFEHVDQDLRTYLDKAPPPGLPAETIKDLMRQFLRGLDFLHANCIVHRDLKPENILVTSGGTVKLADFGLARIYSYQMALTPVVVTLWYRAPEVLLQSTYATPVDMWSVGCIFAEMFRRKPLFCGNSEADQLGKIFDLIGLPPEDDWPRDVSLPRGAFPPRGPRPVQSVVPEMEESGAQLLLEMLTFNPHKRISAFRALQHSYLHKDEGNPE
Sequence of Cyclin-dependent kinase 4/cyclin D1 (P24385 whole entry, further chain): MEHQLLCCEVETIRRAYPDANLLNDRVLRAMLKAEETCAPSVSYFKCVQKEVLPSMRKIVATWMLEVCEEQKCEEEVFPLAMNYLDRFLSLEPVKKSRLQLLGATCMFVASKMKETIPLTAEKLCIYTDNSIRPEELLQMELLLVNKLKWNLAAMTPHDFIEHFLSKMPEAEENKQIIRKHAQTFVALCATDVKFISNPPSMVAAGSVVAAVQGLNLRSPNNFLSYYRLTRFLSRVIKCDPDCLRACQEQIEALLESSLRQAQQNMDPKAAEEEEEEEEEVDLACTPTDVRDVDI

Q: Which IC50 [1] does the source give for `COc1cc(F)ccc1-c1nc(Nc2ccc3c(N4CCOCC4)c(C(C)=O)c(=O)oc3c2)ncc1F` here?
A: 1010 nM

Q: And the C0 at 24 h [2]?
A: 3060 ng/mL

Q: What about the IC50 (NCI-H460) of the same compound?
A: 640 nM

Q: What about the IC50 (SW-620) of the same compound?
A: 430 nM

Q: What about the IC50 [3] of the same compound?
A: 1260 nM

Q: And the Activity [4]?
A: < 10%

Q: And the microsomal CLint at 1 µM [5]?
A: 38.8 µL/min/mg

Q: And the IC50 (CDK3/Cyclin E)?
A: 1510 nM

Q: And the IC50 (HepG2)?
A: 100 nM

Q: And the Activity [6]?
A: Non-Toxic

Q: And the IC50 [7]?
A: 1950 nM

Q: And the half-life at 1 µM [8]?
A: 14 min

Q: And the bioavailability [9]?
A: 14.3%

Q: And the IC50 (A549)?
A: 470 nM

Q: And the AUC(0-t) at 24 h [10]?
A: 1200 ng·h/mL

Q: What about the microsomal CLint at 1 µM [11] of the same compound?
A: 689 µL/min/mg

Q: What about the IC50 (CDK6/cyclin D3) of the same compound?
A: 336 nM

Q: What about the IC50 [12] of the same compound?
A: 471 nM
